From ChEMBL document CHEMBL5303300, “EUbOPEN Chemogenomics Library - Multiplex” (2023)
Where “and” joins values, the source holds several entries; their conditions need not be identical. Equal values may be shown once.

System: Fibroblast
Assay: Multiplex assay against human fibroblast
Assay type: toxicity, cell-based
Conditions: number of replicates 2
Outline: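 Live cells were stained at seeding with Hoechst33342, BioTracker Green Microtubule Cytoskeleton Dye, MitoTracker Red and Annexin V Alexa Fluor 680. Following compound addition, they were imaged on a CQ1 microscope at 37°C and 5% CO2 and gated by CellPathfinder machine learning into Hoechst high-intensity objects or normal cells, with normal cells split into healthy, pyknosed or fragmented nuclei and pyknosed cells into mitotic or apoptotic. Tubulin, mitochondrial-mass and membrane-permeability phenotypes are per cents of healthy-nucleus cells.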

[1] = 12 h, 1 µM, compound concentration 1 uM
[2] = 12 h, 10 µM, compound concentration 10 uM
[3] = 24 h, 1 µM, compound concentration 1 uM
[4] = 24 h, 10 µM, compound concentration 10 uM
[5] = 48 h, 1 µM, compound concentration 1 uM
[6] = 48 h, 10 µM, compound concentration 10 uM

## O=C1NC(=O)C(c2ccccc2[N+](=O)[O-])=C1Nc1ccc(O)c(Cl)c1
[1]
  Population Fragmented Nuclei (%): 10% and 18%
  Population Healthy Nuclei (%): 77% and 65%
  Population Hoechst High Intensity Objects (%): 0%
  Population Membrane Permeable-Phenotype (%): 3% and 7%
  Population Mitochondria Different-Phenotype (%): 1% and 0%
  Population Mitotic Cells (%): 87% and 53%
  Population Normal (%): 100% and 99%
  Population Pyknosed Nuclei (%): 11% and 16%
  Population Tubulin-Different-Phenotype (%): 4% and 9%
[2]
  Population Apoptotic (%): 46% and 47%
  Population Fragmented Nuclei (%): 8% and 12%
  Population Healthy Nuclei (%): 82% and 80%
  Population Hoechst High Intensity Objects (%): 0%
  Population Membrane Permeable-Phenotype (%): 1% and 2%
  Population Mitochondria Different-Phenotype (%): 0% and 1%
  Population Mitotic Cells (%): 53% and 52%
  Population Normal (%): 100%
  Population Pyknosed Nuclei (%): 9% and 7%
  Population Tubulin-Different-Phenotype (%): 6% and 5%
[3]
  Population Apoptotic (%): 45% and 57%
  Population Fragmented Nuclei (%): 10% and 17%
  Population Healthy Nuclei (%): 84% and 74%
  Population Hoechst High Intensity Objects (%): 0%
  Population Membrane Permeable-Phenotype (%): 2% and 4%
  Population Mitochondria Different-Phenotype (%): 0% and 1%
  Population Mitotic Cells (%): 54% and 42%
  Population Normal (%): 100%
  Population Pyknosed Nuclei (%): 5% and 8%
  Population Tubulin-Different-Phenotype (%): 5% and 7%
[4]
  Population Apoptotic (%): 40% and 37%
  Population Fragmented Nuclei (%): 12% and 11%
  Population Healthy Nuclei (%): 81% and 84%
  Population Hoechst High Intensity Objects (%): 0%
  Population Membrane Permeable-Phenotype (%): 2% and 3%
  Population Mitochondria Different-Phenotype (%): 0% and 1%
  Population Mitotic Cells (%): 60% and 62%
  Population Normal (%): 100%
  Population Pyknosed Nuclei (%): 6% and 3%
  Population Tubulin-Different-Phenotype (%): 7% and 2%
[5]
  Population Apoptotic (%): 35% and 46%
  Population Fragmented Nuclei (%): 12% and 19%
  Population Healthy Nuclei (%): 81% and 73%
  Population Hoechst High Intensity Objects (%): 0%
  Population Membrane Permeable-Phenotype (%): 1% and 2%
  Population Mitochondria Different-Phenotype (%): 0%
  Population Mitotic Cells (%): 64% and 53%
  Population Normal (%): 100%
  Population Pyknosed Nuclei (%): 6%
  Population Tubulin-Different-Phenotype (%): 3% and 2%
[6]
  Population Apoptotic (%): 33% and 75%
  Population Fragmented Nuclei (%): 6% and 11%
  Population Healthy Nuclei (%): 91% and 84%
  Population Hoechst High Intensity Objects (%): 0%
  Population Membrane Permeable-Phenotype (%): 3% and 0%
  Population Mitochondria Different-Phenotype (%): 0%
  Population Mitotic Cells (%): 66% and 25%
  Population Normal (%): 100%
  Population Pyknosed Nuclei (%): 1% and 3%
  Population Tubulin-Different-Phenotype (%): 7% and 1%

## CC(C)c1c(NC(=O)Nc2ccc(Cl)cc2)c(=O)n(-c2ccccc2)n1C
[1]
  Population Apoptotic (%): 30% and 36%
  Population Fragmented Nuclei (%): 9% and 13%
  Population Healthy Nuclei (%): 77% and 68%
  Population Hoechst High Intensity Objects (%): 0%
  Population Membrane Permeable-Phenotype (%): 5% and 3%
  Population Mitochondria Different-Phenotype (%): 0%
  Population Mitotic Cells (%): 69% and 63%
  Population Normal (%): 100% and 99%
  Population Pyknosed Nuclei (%): 13% and 17%
  Population Tubulin-Different-Phenotype (%): 11% and 7%
  Total Cell Count: 175 and 269
[2]
  Population Apoptotic (%): 34% and 46%
  Population Fragmented Nuclei (%): 9% and 7%
  Population Healthy Nuclei (%): 68%
  Population Hoechst High Intensity Objects (%): 0%
  Population Membrane Permeable-Phenotype (%): 2% and 11%
  Population Mitochondria Different-Phenotype (%): 1%
  Population Mitotic Cells (%): 65% and 53%
  Population Normal (%): 99% and 100%
  Population Pyknosed Nuclei (%): 21% and 24%
  Population Tubulin-Different-Phenotype (%): 12% and 21%
  Total Cell Count: 122 and 191
[3]
  Population Apoptotic (%): 34% and 35%
  Population Fragmented Nuclei (%): 10% and 14%
  Population Healthy Nuclei (%): 75% and 71%
  Population Hoechst High Intensity Objects (%): 0%
  Population Membrane Permeable-Phenotype (%): 5% and 6%
  Population Mitochondria Different-Phenotype (%): 0% and 1%
  Population Mitotic Cells (%): 65% and 64%
  Population Normal (%): 100%
  Population Pyknosed Nuclei (%): 13%
  Population Tubulin-Different-Phenotype (%): 14% and 5%
  Total Cell Count: 166 and 271
[4]
  Population Apoptotic (%): 48% and 35%
  Population Fragmented Nuclei (%): 5% and 6%
  Population Healthy Nuclei (%): 73% and 65%
  Population Hoechst High Intensity Objects (%): 0%
  Population Membrane Permeable-Phenotype (%): 7% and 6%
  Population Mitochondria Different-Phenotype (%): 0%
  Population Mitotic Cells (%): 52% and 64%
  Population Normal (%): 100%
  Population Pyknosed Nuclei (%): 20% and 27%
  Population Tubulin-Different-Phenotype (%): 13%
  Total Cell Count: 123 and 204
[5]
  Population Apoptotic (%): 79% and 65%
  Population Fragmented Nuclei (%): 14% and 17%
  Population Healthy Nuclei (%): 71% and 74%
  Population Hoechst High Intensity Objects (%): 0%
  Population Membrane Permeable-Phenotype (%): 2% and 6%
  Population Mitochondria Different-Phenotype (%): 0%
  Population Mitotic Cells (%): 20% and 34%
  Population Normal (%): 100%
  Population Pyknosed Nuclei (%): 13% and 8%
  Population Tubulin-Different-Phenotype (%): 8% and 4%
  Total Cell Count: 174 and 274
[6]
  Population Apoptotic (%): 53% and 47%
  Population Fragmented Nuclei (%): 17% and 14%
  Population Healthy Nuclei (%): 70% and 62%
  Population Hoechst High Intensity Objects (%): 0%
  Population Membrane Permeable-Phenotype (%): 8% and 10%
  Population Mitochondria Different-Phenotype (%): 0%
  Population Mitotic Cells (%): 46% and 52%
  Population Normal (%): 100% and 99%
  Population Pyknosed Nuclei (%): 11% and 23%
  Population Tubulin-Different-Phenotype (%): 12% and 13%
  Total Cell Count: 134 and 222

## C=CC(=O)Nc1cccc(C)c1Nc1ncc2cc(-c3c(Cl)c(OC)cc(OC)c3Cl)ccc2n1
[1]
  Population Apoptotic (%): 30% and 35%
  Population Fragmented Nuclei (%): 11% and 9%
  Population Healthy Nuclei (%): 73% and 66%
  Population Hoechst High Intensity Objects (%): 0%
  Population Membrane Permeable-Phenotype (%): 4%
  Population Mitochondria Different-Phenotype (%): 0% and 1%
  Population Mitotic Cells (%): 69% and 64%
  Population Normal (%): 100% and 99%
  Population Pyknosed Nuclei (%): 14% and 23%
  Population Tubulin-Different-Phenotype (%): 12% and 9%
  Total Cell Count: 248 and 242
[2]
  Population Apoptotic (%): 60% and 47%
  Population Fragmented Nuclei (%): 35% and 15%
  Population Healthy Nuclei (%): 40% and 60%
  Population Membrane Permeable-Phenotype (%): 0% and 8%
  Population Mitochondria Different-Phenotype (%): 1% and 4%
  Population Mitotic Cells (%): 40% and 52%
  Population Normal (%): 71% and 100%
  Population Pyknosed Nuclei (%): 24% and 23%
  Population Tubulin-Different-Phenotype (%): 17% and 21%
  Total Cell Count: 202 and 201
[3]
  Population Apoptotic (%): 48% and 60%
  Population Fragmented Nuclei (%): 10% and 9%
  Population Healthy Nuclei (%): 71%
  Population Hoechst High Intensity Objects (%): 0%
  Population Membrane Permeable-Phenotype (%): 3% and 5%
  Population Mitochondria Different-Phenotype (%): 1%
  Population Mitotic Cells (%): 51% and 40%
  Population Normal (%): 99%
  Population Pyknosed Nuclei (%): 17% and 19%
  Population Tubulin-Different-Phenotype (%): 8% and 9%
  Total Cell Count: 245 and 232
[4]
  Population Apoptotic (%): 71% and 63%
  Population Fragmented Nuclei (%): 38% and 17%
  Population Healthy Nuclei (%): 41% and 63%
  Population Membrane Permeable-Phenotype (%): 0% and 1%
  Population Mitochondria Different-Phenotype (%): 0% and 9%
  Population Mitotic Cells (%): 28% and 36%
  Population Normal (%): 60% and 100%
  Population Pyknosed Nuclei (%): 20% and 19%
  Population Tubulin-Different-Phenotype (%): 7% and 20%
  Total Cell Count: 283 and 188
[5]
  Population Apoptotic (%): 61% and 67%
  Population Fragmented Nuclei (%): 12%
  Population Healthy Nuclei (%): 73%
  Population Hoechst High Intensity Objects (%): 0%
  Population Membrane Permeable-Phenotype (%): 3% and 5%
  Population Mitochondria Different-Phenotype (%): 1% and 0%
  Population Mitotic Cells (%): 38% and 32%
  Population Normal (%): 100%
  Population Pyknosed Nuclei (%): 13% and 14%
  Population Tubulin-Different-Phenotype (%): 6% and 14%
  Total Cell Count: 243 and 214
[6]
  Population Apoptotic (%): 83%
  Population Fragmented Nuclei (%): 40% and 15%
  Population Healthy Nuclei (%): 40% and 71%
  Population Membrane Permeable-Phenotype (%): 1% and 4%
  Population Mitochondria Different-Phenotype (%): 4%
  Population Mitotic Cells (%): 16%
  Population Normal (%): 52% and 100%
  Population Pyknosed Nuclei (%): 18% and 12%
  Population Tubulin-Different-Phenotype (%): 10% and 11%
  Total Cell Count: 309 and 189
